Laboratory results taken from ChEMBL document CHEMBL4706641, “Novel Carboline Fungal Histone Deacetylase (HDAC) Inhibitors for Combinational Treatment of Azole-Resistant Candidiasis” (J Med Chem, 2021).
In brackets after ≈: the same amount, converted by molar mass. Activity calls are given as the source filed them.

What was measured:
Candida albicans [1] = test: Synergistic antifungal activity against azole-resistant Candida albicans assessed as potentiation of VRC antifungal activity by measuring VRC incubated for 48 hrs in presence of fluconazole by checkerboard microdilution assay; type: functional
Candida albicans [2] = test: Synergistic antifungal activity against Candida albicans 0304103 assessed as potentiation of fluconazole antifungal activity by measuring FICI incubated for 48 hrs in presence of fluconazole by checkerboard microdilution assay; type: functional
Summary of the method: (§1)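 Checkerboard broth microdilution per CLSI M27-A3 (modified), clinical Candida isolates. Exponential cells in RPMI 1640 (MOPS-buffered) at 10³ cells/mL; fluconazole 0.25–64 μg/mL crossed with test compound 2–64 μg/mL (final). 48 h at 35 °C; OD630 read with background subtracted. MIC80 = 80% growth inhibition; FICI ≤0.5 synergy, >4 antagonism.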

Candida albicans [3] = test: Synergistic antifungal activity against Candida albicans 0304103 incubated for 48 hrs in presence of fluconazole by microdilution assay; type: functional; summary of the method: as §1
Candida albicans [4] = test: Antifungal activity against Candida albicans 0304103 incubated for 48 hrs by microdilution assay; type: functional; summary of the method: as §1
Candida albicans [5] = test: microbe, parasite or virus in culture; type: functional, 0304103
Candida albicans [6] = test: Synergistic antifungal activity against azole-resistant Candida albicans assessed as potentiation of ITC antifungal activity by measuring ITC incubated for 48 hrs in presence of fluconazole by checkerboard microdilution assay; type: functional
Pichia kudriavzevii [7] = test: Synergistic antifungal activity against Candida krusei 10153 assessed as fluconazole MIC incubated for 48 hrs in presence of fluconazole by microdilution assay (reference value: fluconazole alone MIC = […] ug/ml); type: functional
Candida albicans [8] = test: Antifungal activity against Candida albicans 9172 incubated for 48 hrs by microdilution assay; type: functional; summary of the method: as §1
Candida albicans [9] = test: Antifungal activity against Candida albicans 9884 incubated for 48 hrs by microdilution assay; type: functional; summary of the method: as §1
Candida albicans [10] = test: Synergistic antifungal activity against Candida albicans 4108 incubated for 48 hrs in presence of fluconazole by microdilution assay; type: functional; summary of the method: as §1
Candida albicans [11] = test: Antifungal activity against Candida albicans 4108 incubated for 48 hrs by microdilution assay; type: functional; summary of the method: as §1
Candida albicans [12] = test: Synergistic antifungal activity against Candida albicans 9172 assessed as fluconazole MIC incubated for 48 hrs in presence of fluconazole by microdilution assay (reference value: fluconazole alone MIC = >[…] ug/ml); type: functional
Candida albicans [13] = test: Synergistic antifungal activity against Candida albicans 10061 incubated for 48 hrs in presence of fluconazole by microdilution assay; type: functional; summary of the method: as §1
Candida albicans [14] = test: Antifungal activity against Candida albicans 10061 incubated for 48 hrs by microdilution assay; type: functional; summary of the method: as §1
Pichia kudriavzevii [15] = test: Synergistic antifungal activity against Candida krusei 10153 incubated for 48 hrs in presence of fluconazole by microdilution assay; type: functional; summary of the method: as §1
Candida albicans [16] = test: Synergistic antifungal activity against Candida albicans 10061 assessed as fluconazole MIC incubated for 48 hrs in presence of fluconazole by microdilution assay (reference value: fluconazole alone MIC = >[…] ug/ml); type: functional
Pichia kudriavzevii [17] = test: Antifungal activity against Candida krusei 10153 incubated for 48 hrs by microdilution assay; type: functional; summary of the method: as §1
Candida albicans [18] = test: Synergistic antifungal activity against Candida albicans 9884 incubated for 48 hrs in presence of fluconazole by microdilution assay; type: functional; summary of the method: as §1
Candida albicans [19] = test: Synergistic antifungal activity against Candida albicans 9884 assessed as fluconazole MIC incubated for 48 hrs in presence of fluconazole by microdilution assay (reference value: fluconazole alone MIC = >[…] ug/ml); type: functional
Candida albicans [20] = test: Synergistic antifungal activity against Candida albicans 9172 incubated for 48 hrs in presence of fluconazole by microdilution assay; type: functional; summary of the method: as §1
Candida albicans [21] = test: Synergistic antifungal activity against Candida albicans 4108 assessed as fluconazole MIC incubated for 48 hrs in presence of fluconazole by microdilution assay (reference value: fluconazole alone MIC = >[…] ug/ml); type: functional
Candida albicans [22] = test: Inhibition of biofilm formation in Candida albicans 0304103 at 2 to 32 ug/ml incubated for 24 hrs by XTT reduction assay; type: functional, organism-based; conditions: dose 2-32 µg/ml
Summary of the method: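 C. albicans 0304103 at 1.0 × 10⁶ CFU/mL in RPMI 1640 was allowed to adhere for 90 min at 37 °C, then washed with PBS. Fresh medium was added with fluconazole 2–32 μg/mL and/or test compound 0.12–64 μg/mL, followed by 24 h at 37 °C. Biofilm was measured semiquantitatively by XTT reduction at OD490. Three independent experiments were run.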

Candida albicans [23] = test: Antifungal activity against Candida albicans 0304103 infected in ICR mouse model of candidiasis assessed as reduction in morphological changes of budded-to-hyphal transition at 1 mg/kg, ip dosed 24 hrs post infection and measured after 5 days by H and E staining based microscopical analysis; type: functional, organism-based; conditions: time 5.0 day
Candida albicans [24] = test: Effect on CDR2 mRNA expression in Candida albicans 0304103 at 32 ug/ml incubated for 24 hrs by RT-PCR analysis; type: functional; conditions: dose 32.0 µg/ml
Summary of the method: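 C. albicans 0304103 was started at 1 × 10⁶ cells/mL and treated with DMSO control, fluconazole 32 μg/mL, test compound 32 μg/mL, or both. Cultures were held in YEPD at 35 °C for 24 h, then total RNA was extracted and reverse-transcribed. Real-time PCR ran 40 cycles. Fold change was calculated by 2^−ΔΔCt against ACT1.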

Candida albicans [25] = test: Antifungal activity against Candida albicans 0304103 infected in ICR mouse model of candidiasis assessed as reduction in fungal invasion by measuring clusters of fungal infiltration in renal pelvis at 1 mg/kg, ip dosed 24 hrs post infection and measured after 5 days by H and E staining based microscopical analysis; type: functional, organism-based; conditions: time 5.0 day
Candida albicans [26] = test: Antifungal activity against Candida albicans 0304103 infected in ICR mouse model of candidiasis assessed as reduction in kidney fungal burden at 1 mg/kg, ip dosed 24 hrs post infection and measured after 5 days; type: functional, organism-based; conditions: time 5.0 day
Candida albicans [27] = test: Antifungal activity against Candida albicans 0304103 at 64 ug/ml incubated for 48 hrs by microdilution assay; type: functional, organism-based; conditions: dose 64.0 µg/ml
Summary of the method: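 Checkerboard microdilution adapted from CLSI M27-A3. Exponential-phase cells resuspended at 10³ cells/mL in RPMI 1640 buffered with 0.165 M MOPS. Final concentrations were fluconazole 0.25–64 μg/mL and test compound 2–64 μg/mL. Plates were held 48 h at 35 °C and read at OD630 with background subtracted. MIC80 was used, and the FICI cut-offs were synergy ≤0.5 and antagonism >4.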

Candida albicans [28] = test: Induction of morphological changes in Candida albicans assessed as reduction in morphological conversion from yeast to hypha forms at 32 ug/ml incubated for 3 hrs by inverse fluorescence microscopy; type: functional, organism-based; conditions: dose 32.0 µg/ml
Summary of the method: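 Exponential-phase C. albicans were suspended in Spider medium ([…], 2% NaHCO₃, […]) at 2 × 10⁶ cells/mL. Drugs were added alone or combined, with DMSO as control. After 3 h at 37 °C, cells were imaged by inverted fluorescence microscopy. Three independent experiments were run.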

Cryptococcus neoformans = test: Antifungal activity against Cryptococcus neoformans; type: functional
[29] = Candida albicans, 0304103, read-out: MIC80
[30] = Candida albicans, 0304103, time 48 hrs, read-out: MIC80

SMILES | fractional inhibitory concentration index (FICI) (Candida albicans [1]) | fractional inhibitory concentration index (FICI) (Candida albicans [2]) | MIC80 (Candida albicans [3]) [mg/L] | MIC80 (Candida albicans [4]; [29]) [mg/L] | MIC80 (Candida albicans [5]; [30]) [mg/L] | fractional inhibitory concentration index (FICI) (Candida albicans [6]) | further results
COc1ccc2c(c1)c1c(n2CCCOc2ccc(CC(=O)NO)cc2)CNCC1 | 0.035 | 0.13 | 8 | > 64 | 0.5 (≈ 1.22 µM) | 0.035 | –
O=C(Cc1ccc(OCCCn2c3c(c4cc(F)ccc42)CCNC3)cc1)NO | 0.035 | 0.062 | 2 | > 64 | 2 (≈ 5.03 µM) | 0.035 | –
COc1cccc2c3c(n(CCCOc4ccc(CC(=O)NO)cc4)c12)CNCC3 | 0.035 | 0.047 | 2 | > 64 | 1 (≈ 2.44 µM) | 0.035 | –
O=C(Cc1ccc(OCCCn2c3c(c4c(Br)cccc42)CCNC3)cc1)NO | 0.035 | 0.066 | 4 | > 64 | 0.25 (≈ 0.545 µM) | 0.035 | –
O=C(Cc1ccc(OCCCn2c3c(c4cc(Br)ccc42)CCNC3)cc1)NO | 0.035 | 0.035 | 2 | 64 (≈ 140 µM) | 0.25 (≈ 0.545 µM) | 0.035 | –
CN1CCc2c(c3ccccc3n2Cc2ccc(C(=O)NO)cc2)C1 [TUBASTATIN A] | – | – | – | – | – | – | MIC80 (Pichia kudriavzevii [7]): 32 mg/L; MIC80 (Candida albicans [8]): > 64 mg/L; MIC80 (Candida albicans [9]): > 64 mg/L; MIC80 (Candida albicans [10]): 8 mg/L; MIC80 (Candida albicans [11]): > 64 mg/L; MIC80 (Candida albicans [12]): 0.5 mg/L; MIC80 (Candida albicans [13]): 2 mg/L; MIC80 (Candida albicans [14]): > 64 mg/L; MIC80 (Pichia kudriavzevii [15]): 64 mg/L; MIC80 (Candida albicans [16]): 0.5 mg/L; MIC80 (Pichia kudriavzevii [17]): > 64 mg/L; MIC80 (Candida albicans [18]): 4 mg/L; MIC80 (Candida albicans [19]): 1 mg/L; MIC80 (Candida albicans [20]): 16 mg/L; MIC80 (Candida albicans [21]): 0.5 mg/L
Cc1ccc2c(c1)c1c(n2CCCOc2ccc(CC(=O)NO)cc2)CNCC1 | 0.035 | 0.078 | 4 | > 64 | 1 (≈ 2.54 µM) | 0.035 | –
O=C(Cc1ccc(OCCCn2c3c(c4ccc(F)cc42)CCNC3)cc1)NO | 0.035 | 0.047 | 2 | > 64 | 1 (≈ 2.52 µM) | 0.035 | –
O=C(CCCCCCC(=O)Nc1ccccc1)NO [VORINOSTAT] | – | – | – | – | – | – | MIC80 (Candida albicans [4]): >64 mg/L; MIC80 (Candida albicans [5]; 48 h): 0.25 mg/L (≈ 0.946 µM)
O=C(Cc1ccc(OCCCn2c3c(c4ccccc42)CCNC3)cc1)NO | 0.035 | 0.07 | 4 | > 64 | 0.5 (≈ 1.32 µM) | 0.035 | –
O=C(Cc1ccc(OCCCn2c3c(c4c(Cl)cccc42)CCNC3)cc1)NO | 0.035 | 0.039 | 2 | > 64 | 0.5 (≈ 1.21 µM) | 0.035 | –
OC(Cn1cncn1)(Cn1cncn1)c1ccc(F)cc1F [FLUCONAZOLE] | – | – | – | > 64 | – | – | inhibition (Candida albicans [22]): inactive; MIC80 (Candida albicans [8]): > 64 mg/L; MIC80 (Candida albicans [9]): > 64 mg/L; MIC80 (Candida albicans [11]): > 64 mg/L; Activity (Candida albicans [23]): inactive; Activity (Candida albicans [24]): inactive; MIC80 (Candida albicans [14]): > 64 mg/L; MIC80 (Pichia kudriavzevii [17]): 64 mg/L (≈ 209 µM); Activity (Candida albicans [25]): inactive; Activity (Candida albicans [26]): inactive; Activity (Candida albicans [27]): inactive; Activity (Candida albicans [28]): inactive
O=C(Cc1ccc(OCCCn2c3c(c4ccc(Cl)cc42)CCNC3)cc1)NO | 0.035 | 0.047 | 2 | 64 (≈ 155 µM) | 1 (≈ 2.42 µM) | 0.035 | –
Clc1ccc(OCCCn2c3c(c4cc(Cl)ccc42)CCNC3)cc1.O=C(O)C(F)(F)F | – | – | – | – | – | – | MIC80 (Cryptococcus neoformans): 0.25 mg/L
O=C(Cc1ccc(OCCCn2c3c(c4ccc(Br)cc42)CCNC3)cc1)NO | 0.035 | 0.039 | 2 | > 64 | 0.5 (≈ 1.09 µM) | 0.035 | –
